# Reference: ChEMBL document CHEMBL1154864, “Oblongolides from the endophytic fungus Phomopsis sp. BCC 9789” (J Nat Prod, 2010)
# Columns and labels:
# [1] = tested on: Mycobacterium tuberculosis; assay: Antituberculosis activity against Mycobacterium tuberculosis H37Ra after 4 days by Alamar blue assay; assay type: functional; conditions: 96 h
# In short: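 Microplate resazurin (Alamar Blue) growth-inhibition assay against M. tuberculosis H37Ra; MIC taken as the lowest concentration giving ≥90% growth inhibition.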
# [2] = tested on: KB; assay: Cytotoxicity against human KB cells by SRB assay; assay type: functional, cell-based
# In short: (§1)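 Colorimetric cytotoxicity assay run on oral human epidermal carcinoma (KB), human breast cancer (BC), human small-cell lung cancer (NCI-H187) and African green monkey kidney fibroblast (Vero) cells. IC50 values are reported in µM.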
# [3] = Cytotoxicity against human BC cells by SRB assay; assay type: functional, cell-based; in short: as §1
# [4] = tested on: NCI-H187; assay: Cytotoxicity against human NCI-H187 cells by SRB assay; assay type: functional, cell-based; in short: as §1
# [5] = tested on: Vero; assay: Cytotoxicity against African green monkey Vero cells by SRB assay; assay type: cell-based; conditions: Chlorocebus sabaeus; in short: as §1
# [6] = tested on: Human alphaherpesvirus 1; assay: Antiviral activity against Herpes simplex virus type 1; assay type: functional, organism-based
# In short: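 HSV-1 antiviral activity read out by a colorimetric method, with IC50 values in µM.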
Structure (SMILES),MIC [1] [µM],IC50 [2] [µM],IC50 [3] [µM],IC50 [4] [µM],IC50 [5] [µM],IC50 [6] [µM]
C[C@H]1CC[C@H]2[C@@H](C=C[C@@H]3COC(=O)[C@@]32C)C1 [OBLONGOLIDE],227,> 91,> 91,> 91,> 227,
Cc1ccc(O)c2c1C[C@@H](C)OC2=O,> 260,> 104,> 104,> 104,> 260,
C[C@H]1CC[C@H]2[C@@H](C=C[C@@H]3CO[C@@](O)(CO)C(=O)[C@@]32C)C1 [OBLONGOLIDE X],> 178,> 71,> 71,> 71,96,
C[C@H]1CC[C@H]2[C@@H](C=C[C@@H]3COC(=O)[C@@](O)(CO)[C@@]32C)C1 [OBLONGOLIDE W1],178,> 71,> 71,> 71,> 178,
C[C@H]1CC[C@H]2[C@@H](C=C[C@@H]3COC(=O)[C@](O)(CO)[C@@]32C)C1 [OBLONGOLIDE W2],> 178,> 71,> 71,> 71,> 178,
Nc1nc2c(ncn2COCCO)c(=O)[nH]1 [ACYCLOVIR],,,,,,13
C[C@H]1CC[C@H]2[C@@H](C=C[C@]3(O)COC(=O)[C@]23C)C1 [OBLONGOLIDE C],> 212,> 85,> 85,> 85,> 212,
COc1cccc2c1C(=O)c1c(O)c3c(c(O)c1C2=O)C[C@@](O)(C(=O)CO)C[C@@H]3O[C@H]1C[C@H](N)[C@H](O)[C@H](C)O1 [DOXORUBICIN],,0.24,,0.08,,
NNC(=O)c1ccncc1 [ISONIAZID],0.36,,,,,
CO[C@]1(C(C)=O)OC[C@H]2C=C[C@H]3C[C@@H](C)CC[C@@H]3[C@]21C [OBLONGOLIDE Y],> 180,> 72,48,> 72,> 180,
CC(=O)[C@@]1(OCCc2ccccc2)OC[C@H]2C=C[C@H]3C[C@@H](C)CC[C@@H]3[C@]21C [OBLONGOLIDE Z],> 136,37,26,32,60,
Cc1c2ccncc2c(C)c2c1[nH]c1ccccc12 [ELLIPTECINE],,,,,1.75,
C[C@H]1CC[C@H]2[C@@H](C=C[C@@H]3CO[C@](C)(O)C(=O)[C@@]32C)C1 [OBLONGOLIDE T],> 189,> 76,> 76,> 76,> 189,
C[C@H]1CC[C@H]2[C@@H](C=C[C@@H]3[C@@H](O)O[C@@H](CO)C(=O)[C@@]32C)C1,> 178,> 71,> 71,> 71,> 178,
C[C@H]1CC[C@H]2[C@H](C1)[C@@H]1O[C@@H]1[C@@H]1COC(=O)[C@]21C [OBLONGOLIDE Q],> 212,> 85,> 85,> 85,> 212,
